Compounds with a hit are over-represented: about 3.7% of the library has one in this group of screens.
RAM inhibit = yeast RAM network inhibition | S. cerevisiae dse1pr::URA3 reporter, 5-FOA growth OD615, 2 d; analog-sensitive cbk1-as2 kinase mutant strain | inhibition, % at 50 µM | 190,000 tested, 1.8% active | AID 868;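 active means inhibition above a set limit, 3 SD over mean compound inhibition, cut at about 8.4% in these data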;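 further: 0% = DMSO-only wells with no growth and 100% = 10 µM 1-NA-PP1 full growth; inhibition rescues growth on 5-FOA so higher OD means more RAM inhibition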
Yeast life ext = extends the lifespan of yeast. S. cerevisiae growth with nicotinamide, OD615; deaD strain in restrictive glucose medium. inhibition of the nicotinamide effect, % at 10 µM. 130,000 tested, 0.68% active;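 active means inhibition above a set limit, placed 3 SD over the median of all compounds, cut at about 26% in these data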;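 further: 0% = nicotinamide-treated wells and 100% = cells grown without nicotinamide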
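assay system = DeaD-strain S. cerevisiae | buffer or medium = restrictive glucose medium | reagent = 1.5 mM nicotinamide | compound = 10 µM single point, 0.25% DMSO | incubation = 48 h compound exposure at 30 °C, humidified | signal = OD615 measurement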
BB579 growth dn = yeast BB579 growth reduction in restrictive medium; S. cerevisiae BB579 growth, OD615, 48 h; inhibition, % at 10 µM; 140,000 tested, 0.51% active; AID 804;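 active means inhibition above a set limit, 3 SD over the mean compound inhibition, cut at about 44% in these data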
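Test system: DeaD yeast strain BB579 / Buffer or medium: restrictive glucose-based CSMM-D medium / Doses: single 10 µM dose / Schedule: 4 h cell preincubation, 48 h compound exposure, 30 °C humidified / Technique: culture absorbance at 615 nm / Controls: amphotericin B positive control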
Insulin prom inh = TRM-6 insulin promoter activity inhibition; inhibition, % at 2 µM; TRM-6 cells, insulin promoter-eGFP reporter, imaging; reporter expression induced with tamoxifen; AID 1273; 130,000 tested, 0.9% active;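 active means inhibition above the mean plus 3 SD, with well images judged a real hit on visual review, cut at about 60% in these data, passing the limit was not always enough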
Efa HMGR inh = inhibitors of class II HMG-CoA reductase from Enterococcus faecalis; purified E. faecalis HMGR, NADPH absorbance 340 nm kinetic; 190,000 tested, 0.41% active; inhibition, % at 10 µM;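 active means inhibition above a set limit, the median over all tested compounds plus 3 SD, cut at about 9.5% in these data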;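 further: enzyme runs in reverse so mevalonate oxidation gives rising NADPH absorbance; 0% = complete reaction with DMSO and 100% = background rate lacking mevalonate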
An asterisk follows results filed as active; nt = no result shown.

SMILES	RAM inhibit	Yeast life ext	BB579 growth dn	Insulin prom inh	Efa HMGR inh
O=C(NCc1cccc(C(F)(F)F)c1)c1cccc(S(=O)(=O)NCc2ccccc2)c1	3	8	-27	-3	1
O=C1c2ccccc2C(=O)N1Cc1ccco1	1	-11	44*	-35	-1
COc1ccc(/C=C/C(=O)NCCN=C2NS(=O)(=O)c3ccccc32)cc1	0	nt	nt	nt	-13
CN(c1ccccc1)c1ccc(/C=C(\CCC(=O)O)c2nc3ccccc3s2)cc1[N+](=O)[O-]	6	-5	-11	-19	4
C/C(CCN1CCc2nc(-c3ccccc3)c(-c3ccccc3)cc2C1)=N\O[C@@H](C)c1cn([C@H](CO)Cc2ccccc2)nn1	2	1	-37	5	10.0*
CCOCCCNC(=O)c1ccc(Br)cc1	0	-25	47*	-54	-6
Cc1cccc(Nc2nc(-c3ccccn3)cs2)n1	-1	-25	100*	-23	-3
Cc1ccc2c(c1)C(=O)C(=O)N2CCCOc1ccccc1C	0	nt	nt	-15	-1
Cc1ccc2c(c1)C1C=CCC1C(C(=O)O)N2 (stereo not given)	8.7*	8	-26	-164	3
CC(Sc1nc(-c2ccccc2)cc(C(F)(F)F)n1)C(=O)Nc1sc2c(c1C#N)CCC2 (stereo not given)	10.0*	1	-31	21	3
Cc1cc2[nH]c(=O)c3ccccc3n2n1	1	-19	-32	83*	3
Cc1cccc(Cn2cc(/C=C/[N+](=O)[O-])c3ccccc32)c1	11*	25	-32	25	5
CC(=O)Nc1ccc(S(=O)(=O)Nc2nc3ccccc3nc2Nc2ccc(S(N)(=O)=O)cc2)cc1	8	5	-4	nt	-11
O=C1c2cccc3cccc(c23)C(=O)N1OS(=O)(=O)c1ccccc1	2	-14	-78	-36	0
C[C@@H](C(=O)OCn1nnc2ccccc2c1=O)N1C(=O)C2CCCCC2C1=O (stereo not given in full)	1	nt	nt	29	-4
Cc1ccc2[nH]c3c(N4CCCCCC4)ncnc3c2c1	1	-28	-18	62	-5
Cn1c(N)c(S(=O)(=O)N2CCN(c3ccccc3)CC2)c(=O)n(C)c1=O	-1	nt	nt	0	-2
COc1ccc(-n2c(N)c(C(=O)NCc3ccco3)c3nc4ccccc4nc32)cc1OC	6	9	-33	43	4
Cc1ccc(CC2SC(N)=NC2=O)cc1 (stereo not given)	2	nt	nt	nt	-6
COc1cc(NS(=O)(=O)c2ccc(NC(=S)NC(=O)CC(C)C)cc2)nc(OC)n1	1	nt	-29	-406	13*
COc1ccc2cc(C3NC(=O)c4ccccc4N3)c(Cl)nc2c1 (stereo not given)	4	nt	nt	63	19*
C=CC[C@@H]1C=C[C@H](O/N=C/c2ccc(C(=O)N3[C@H](c4ccc(C)cc4)[C@@H](C)CC[C@H]3C(=O)OC)cc2)[C@@H](CO)O1	4	-1	-20	-33	7
CCc1cccc(C)c1NC(=O)COC(=O)CNS(=O)(=O)/C=C/c1ccccc1	1	0	-34	21	-4
CCCn1nc(NC(=O)c2ccccn2)c2cc3cc(C)ccc3nc21	9.2*	-5	-29	20	2
COC(=O)c1sc2ncccc2c1OCc1c(Cl)cccc1Cl	3	-15	-13	nt	-2
SMILES	RAM inhibit	Yeast life ext	BB579 growth dn	Insulin prom inh	Efa HMGR inh
Cc1ccc(-n2nc(C)c3c2OC(N)=C(C#N)C3c2ccoc2)cc1 (stereo not given)	0	30*	-66	nt	-2
CCOC(=O)c1sc(=S)sc1SCc1cccc(C(F)(F)F)c1	8.9*	0	-51	-24	-3
Cc1nn2cc(-c3ccc(Cl)cc3)cnc2c1Cl	1	nt	nt	38	-5
COc1ccc(C(O)C(CN2CCOCC2)c2ccccc2)cc1F (stereo not given)	2	-1	-51	34	3
Cc1cccc2c1N(CCCOc1ccc(C(C)(C)C)cc1)C(=O)C2=O	11*	4	-21	nt	-2
CCn1c(=O)cc(SCC(=O)N2CCN(c3ccccc3F)CC2)c2ccccc21	-1	-5	-16	21	1
Cc1noc(C)c1CS(=O)(=O)c1ccc(Br)cc1	1	56*	1	3	-2
CCOc1ccc(CN(C)CC(=O)NCc2ccccc2Cl)cc1	-1	nt	nt	-25	-3
COc1cc(C(=O)Nc2nc(-c3ccc(Cl)cc3)c(C)s2)ccc1OCC(=O)Nc1ccc(F)cc1	2	-2	-24	nt	-9
CC(=O)Nc1ccc(S(=O)(=O)N(c2cccnc2)S(=O)(=O)c2ccc(NC(C)=O)cc2)cc1	10.0*	nt	-11	6	-3
O=C(c1ccc(-c2ccccc2)cc1)c1ccccc1C(=O)N1CCOCC1	2	-24	-43	21	-1
CS(=O)(=O)c1ccc2nc(NC(=O)c3cc(-c4ccccc4)nn3-c3ccccc3)sc2c1	7	-1	-46	14	0
CCCCN(C(=O)c1cc2ccccc2o1)c1c(N)n(CCC)c(=O)[nH]c1=O	1	-4	-12	nt	-10
Cc1ccc(CSc2ncnc3c2cnn3-c2ccc(C)cc2)cc1	9.5*	4	-28	-3	-4
O=C(NCCCCO)c1ccc2c3c(cccc13)CC2	2	nt	nt	nt	-3
COc1cc(-n2c(N)c(C(=O)NCc3ccco3)c3nc4ccccc4nc32)cc(OC)c1OC	11*	4	-27	-29	1
Oc1ccc(CN2CCc3ccccc3C2)c2cccnc12	0	1	-17	14	1
Cc1cccc(C)c1Nc1nnc(SCC(=O)c2ccc3c(c2)NC(=O)CO3)s1	4	2	-13	nt	0
Cc1ccc(N2CCN(c3ccc(NC(=O)CCC(=O)O)cc3)CC2)cc1	1	-1	-13	73*	1
CC(C)(CO)CNC(=O)CCc1nnc(C2(c3ccc(Cl)cc3)CCC2)o1	3	nt	nt	-62	-2
CC1=CC(C)(C)N(S(=O)(=O)c2ccc(C)cc2)c2ccccc21	8.7*	12	-37	18	1
CCOC(=O)c1c(C)nc2sc(C(=O)Nc3ccc(OC)cc3)c(N)c2c1-c1ccc(OC)cc1	8.7*	-11	-50	-9	-6
CCCCN1CCc2c1nc1ccc(Br)cc1c2N	0	-1	-8	87*	-2
COc1ccc(O[C@H]2C=C[C@@H](c3ccccc3)O[C@@H]2COC(=O)CC/C(C)=N/O[C@@H](C)CN2CCCCc3nc(C)c(C)cc32)cc1	-1	-3	-44	-100	-6
CCOC(=O)c1cnn(-c2nc(-c3ccc(F)cc3)cs2)c1C(F)(F)F	9.2*	-7	-10	-20	0
SMILES	RAM inhibit	Yeast life ext	BB579 growth dn	Insulin prom inh	Efa HMGR inh
O=C(Cc1cccs1)NNC(=S)NC(=O)c1ccccc1	0	7	86*	4	-3
Cc1ccc(-n2c(SCC(=O)N(C)C3CCS(=O)(=O)C3)nc3ccccc3c2=O)cc1 (stereo not given)	2	nt	nt	-33	18*
COc1cc(-c2nc3cccc(C)n3c2NCC2CCCO2)ccc1O (stereo not given)	1	nt	nt	-50	-2
CCSc1nc(O)c(C2OC(=O)c3c2ccc(OC)c3OC)c(=O)n1CC (stereo not given)	0	-6	0	62	-1
CC(=O)Nc1ccc2nc(NC(=O)COc3ccccc3Cl)sc2c1	9.9*	nt	nt	-42	2
CCOCCCNC(=O)c1ccc(OC)cc1	0	-10	-7	-36	-1

Source: PubChem BioAssay
